For data set [1], the target named is T1, Hexokinase-4 (Homo sapiens, UniProt P35557).
T1 sequence (P35557 whole entry): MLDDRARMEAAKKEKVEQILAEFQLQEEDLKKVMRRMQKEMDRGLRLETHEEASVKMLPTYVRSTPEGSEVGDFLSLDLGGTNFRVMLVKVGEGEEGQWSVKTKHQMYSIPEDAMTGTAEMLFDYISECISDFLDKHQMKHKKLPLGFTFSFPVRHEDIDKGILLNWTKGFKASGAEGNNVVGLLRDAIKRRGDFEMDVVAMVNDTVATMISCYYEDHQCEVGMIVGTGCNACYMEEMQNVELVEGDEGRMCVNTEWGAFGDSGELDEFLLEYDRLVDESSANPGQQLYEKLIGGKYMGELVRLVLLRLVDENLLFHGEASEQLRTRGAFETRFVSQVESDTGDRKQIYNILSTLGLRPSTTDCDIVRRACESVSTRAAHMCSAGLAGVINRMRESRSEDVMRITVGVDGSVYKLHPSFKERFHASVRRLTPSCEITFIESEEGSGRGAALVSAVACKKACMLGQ
The data set is described as follows: Activation of recombinant human pancreatic glucokinase using 10 mM glucose as substrate by G6PDH coupled assay. In short, it runs like this:
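Recombinant human pancreatic glucokinase, with glucose at 10 mM. Activity was read as the increase in GK enzyme activity. EC50, Vmax and S0.5 were derived from this. Values are means of triplicate runs.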

Data set [2] deals with Mus musculus. The data set is described as follows: Antidiabetic activity in C57BL/6 mouse assessed as reduction of blood glucose AUC at 50 mg/kg, po administered 30 mins prior to glucose challenge measured over 180 mins by OGTT relative to vehicle-treated control. It is filed as functional. Also noted: scale not given: the % may be the effect or the level left. In short, it runs like this:
(§1)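 Oral glucose tolerance test in C57BL/6J mice with oral dosing. Blood glucose was followed after the glucose challenge, and the result was expressed as the % reduction in blood glucose AUC.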

The test system of data set [3] is Mus musculus. The data set is described as follows: Antidiabetic activity in C57BL/6 mouse assessed as reduction of blood glucose AUC at 30 mg/kg, po administered 30 mins prior to glucose challenge measured over 180 mins by OGTT relative to vehicle-treated control. It is filed as functional. Also noted: scale not given: the % may be the effect or the level left. In short, it runs like this:
as §1

The subject of data set [4] is Mus musculus. The data set is described as follows: Antidiabetic activity in C57BL/6J mouse assessed as blood glucose level at 30 mg/kg, po after 60 mins by fasted glucose tolerance test. The format is functional. The method in brief: (§2)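 Fasted glucose tolerance test in C57BL/6J mice. Animals were fasted and dosed orally, with no glucose challenge. Blood glucose was measured at 60 min.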

For data set [5], the system named is Mus musculus. As to the kind of experiment: Toxicity in C57BL/6J mouse assessed as hypoglycemic effect at 30 mg/kg, po after 60 mins. It is filed as organism-based. The note with it: in vivo, 1 h. The method in brief: as §2
A short description of data set [6]: Clearance in ICR mouse at 3 mg/kg, iv and 10 mg/kg, po. It is filed as ADME, organism-based. The conditions noted are these: in vivo.
The nature of data set [7]: Volume of distribution at steady state in ICR mouse at 3 mg/kg, iv and 10 mg/kg, po. It is filed as ADME, organism-based. The conditions noted are these: in vivo, read-out: Vdss.
The nature of data set [8]: Elimination half life in ICR mouse at 3 mg/kg, iv and 10 mg/kg, po. It is filed as ADME, organism-based. The conditions noted are these: in vivo, read-out: beta t1/2 (converted).
The nature of data set [9]: Oral bioavailability in ICR mouse at 10 mg/kg. The format is ADME, organism-based. The note with it: in vivo.
Data set [10] can be described thus: Solubility of the compound at pH 7.4. It is filed as physicochemical. The conditions noted are these: buffer.
A short description of data set [11]: Apparent permeability of the compound by PAMPA. It is filed as physicochemical. (In PAMPA a lipid-coated filter parts donor from acceptor wells.)

Converted amounts (≈) assume the structure as drawn. Some results are limits rather than exact numbers.

Regarding `COCC#Cc1cc(O[C@@H](C)COC)cc(C(=O)Nc2ccn(C)n2)c1`, in data set [1], the EC50 (commonly the concentration at which the effect is half-maximal) was determined as 1870 nM. Turning to `COC[C@H](C)Oc1cc(C#CCOC2CCCCO2)cc(C(=O)Nc2ccn(C)n2)c1` (stereo not given in full), in data set [1], the EC50 came to 6 nM. Also, the Activity in data set [2] turned out to be 44.7%. Take `COC[C@H](C)Oc1cc(C#CCN(C)C)cc(C(=O)Nc2ccn(C)n2)c1`: the EC50 in [1] was 7700 nM. Same read-out and setting: the result for `COC[C@H](C)Oc1cc(C#CCNc2ncccn2)cc(C(=O)Nc2ccn(C)n2)c1` reads 301 nM. In the case of `COC[C@H](C)Oc1cc(C#Cc2ccccc2OC)cc(C(=O)Nc2ccn(C)n2)c1`, the concentration giving a half-maximal response (EC50) in data set [1] came out at 21 nM. Further, the Activity in [3] stood at 49.1%.

For `COC[C@H](C)Oc1cc(C#Cc2ccc3[nH]ccc3c2)cc(C(=O)Nc2ccn(C)n2)c1`, in data set [1], the EC50 came out at 12 nM.

Take `COC[C@H](C)Oc1cc(C#Cc2ccc3c(c2)OCO3)cc(C(=O)Nc2ccn(C)n2)c1`: in data set [1], the EC50 stood at 30 nM.

Turning to `COC[C@H](C)Oc1cc(C#Cc2ccc(N)cc2)cc(C(=O)Nc2ccn(C)n2)c1`, the EC50 in data set [1] was 34 nM. Also, the Activity in [2] stood at 53.5%. Take `COC[C@H](C)Oc1cc(C#Cc2cccc(N)c2)cc(C(=O)Nc2ccn(C)n2)c1`: the half-maximal effective concentration (EC50) in [1] was 27 nM. Further, the Activity in [2] is 52.1%; in data set [3] it was 47.4%; in data set [4] it was more than 55 mg/dL; in data set [5] it was “Non-toxic”. In [6], this compound gave a clearance of 43.2 mL/min/kg. In addition, the Vd in data set [7] was 1.44 L/kg. For the same compound, in data set [8], the half-life was 1.1 h. In data set [9], the bioavailability – broadly, dose-corrected exposure relative to a reference, in per cent – came out at 49%. In addition, the concentration in solution in data set [10] (solubility) was 22.2 µM (≈ 8.98 µg/mL). The Papp – broadly, a coefficient for how fast a substance crosses the barrier – in [11] was 3.43 ×10⁻⁶ cm/s. As for `COC[C@H](C)Oc1cc(C#Cc2cccc(O)c2)cc(C(=O)Nc2ccn(C)n2)c1`, the EC50 in [1] is 39 nM. For the compound `COC[C@H](C)Oc1cc(C#Cc2cccc(N(C)C)c2)cc(C(=O)Nc2ccn(C)n2)c1`, the EC50 in data set [1] came to 37 nM. For the same compound, the Activity in data set [2] was 43.7%. On to `CCN(CC)c1cccc(C#Cc2cc(O[C@@H](C)COC)cc(C(=O)Nc3ccn(C)n3)c2)c1`, for which, in data set [1], the EC50 came to 163 nM.

In the case of `COC[C@H](C)Oc1cc(C#Cc2cccc(NCCN(C)C)c2)cc(C(=O)Nc2ccn(C)n2)c1`, the EC50 in [1] worked out at 6 nM. Moreover, in data set [3], the Activity worked out at 56%. As for `COC[C@H](C)Oc1cc(C#Cc2cccc(NCCN3CCCC3)c2)cc(C(=O)Nc2ccn(C)n2)c1`, in data set [1], the EC50 was 6 nM. The Activity in data set [2] is listed as 51.4%.

On to `COC[C@H](C)Oc1cc(C#Cc2cccc(NCCN3CCCCC3)c2)cc(C(=O)Nc2ccn(C)n2)c1`, for which the EC50 in data set [1] was 6 nM. For the same compound, the Activity in data set [2] is 54%. The corresponding values for `COC[C@H](C)Oc1cc(C#Cc2cccc(NCCN3CCOCC3)c2)cc(C(=O)Nc2ccn(C)n2)c1` are 20 nM and 47.9%. Take `COCCNc1cccc(C#Cc2cc(O[C@@H](C)COC)cc(C(=O)Nc3ccn(C)n3)c2)c1`: the EC50 in data set [1] amounted to 39 nM. Besides, in [3], the Activity worked out at 41%. Take `COC[C@H](C)Oc1cc(C#Cc2cccc(NCCn3ccnc3C)c2)cc(C(=O)Nc2ccn(C)n2)c1`: in data set [1], the EC50 was determined as 9 nM.

For the compound `COC[C@H](C)Oc1cc(C#Cc2cccc(OC(C)C)c2)cc(C(=O)Nc2ccn(C)n2)c1`, the EC50 in data set [1] came to 53 nM. The same measure, in the same setting: the result for `COC[C@H](C)Oc1cc(C#Cc2cccc(OCC#N)c2)cc(C(=O)Nc2ccn(C)n2)c1` reads 46 nM.

Turning to `COC[C@H](C)Oc1cc(C#Cc2cccc(OCCN3CCCC3)c2)cc(C(=O)Nc2ccn(C)n2)c1`, in data set [1], the EC50 came to 6 nM. In addition, the Activity in [2] turned out to be 51.6%. On the same counts, the results for `COC[C@H](C)Oc1cc(C#Cc2cccc(OCCN3CCCCC3)c2)cc(C(=O)Nc2ccn(C)n2)c1` are 7 nM and 46%. On to `COC[C@H](C)Oc1cc(C#Cc2cccc(OCCN3CCOCC3)c2)cc(C(=O)Nc2ccn(C)n2)c1`, for which the EC50 in data set [1] is 16 nM. On to `N[C@@H](CC(=O)N1CCn2c(nnc2C(F)(F)F)C1)Cc1cc(F)c(F)cc1F` [SITAGLIPTIN], for which the Activity in [3] is listed as 22.6%.

For the origin of these results see ChEMBL document CHEMBL3576833, “Design and Synthesis of Acetylenyl Benzamide Derivatives as Novel Glucokinase Activators for the Treatment of T2DM” (ACS Med Chem Lett, 2015).
